Experimental data: ChEMBL document CHEMBL1145831 (J Med Chem, 2003)

Assays:
[1] = system: CCRF-CEM; test: In vitro growth inhibitory activity in the human CCRF-CEM leukemia cell line.; assay type: functional, cell-based
In short: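 CCRF-CEM human leukemia cells in log phase, 4.8 × 10⁴ cells per 2 mL well. Medium was RPMI-1640 with 10% dialyzed FBS and 25 mM HEPES. Compounds were serially diluted 1:3 in DMSO and added to duplicate wells, with DMSO-only controls, at 0.5% final DMSO. Cells were exposed 72 h at 37 °C in humidified 5% CO₂, then counted. IC50 in nM.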

[2] = system: Mus musculus; test: In vivo antitumor activity against murine pancreatic adenocarcinoma and measured as % weight loss on a schedule of 10-14 days and at a total dose of 41 mg/kg; assay type: functional
In short: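 Body weight loss was tracked in mice implanted with the Panc-03 murine pancreatic adenocarcinoma. Injections were given within 20 min of aqueous preparation from stock solutions, with chlorohydrins acidified using 0.05% citric acid.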

[3] = system: Mus musculus; test: In vivo antitumor activity against murine pancreatic adenocarcinoma and measured as number of deaths on a schedule of 10-14 days and at a total dose of 41 mg/kg; assay type: ADME, organism-based; set-up: dose 41 mg/kg
In short: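 Mice bearing drug-sensitive murine pancreatic adenocarcinoma Panc-03 were dosed on the listed days at the listed total doses. Dosing solutions were made in water from stock solutions and injected within 20 min. Chlorohydrin solutions were acidified with 0.05% citric acid. Tolerance was recorded as body weight loss and number of deaths.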

[4] = system: Mus musculus; test: Log cell kill of tumor bearing mice on a schedule of 10-14 days and at a total dose of 41 mg/kg; assay type: functional, organism-based; set-up: dose 41 mg/kg
In short: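 Panc-03 murine pancreatic adenocarcinoma in mice. Aqueous dosing solutions were prepared from stocks and injected within 20 min; chlorohydrins were acidified with 0.05% citric acid. Log cell kill was calculated from tumor growth delay, the difference in days between treated and control animals to reach 1000 mg tumor weight.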

[5] = system: Mus musculus; test: Ratio of the median tumor weight in the treatment group over the median tumor weight in the control group on a schedule of 10-14 days and at a total dose of 41 mg/kg; assay type: functional
In short: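 Mice bearing the drug-sensitive murine pancreatic adenocarcinoma Panc-03. Dosing solutions were made in water from stock solutions and injected within 20 min of preparation; chlorohydrins were acidified with 0.05% citric acid. T/C (%) = median tumor weight of the treated group ÷ median tumor weight of controls × 100, calculated when control median tumor weight reached 1 g.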

| Structure (SMILES) | IC50 [1] | other results |
| --- | --- | --- |
| COc1ccc(/C=C/[C@@H](C)[C@@H]2C/C=C/C(=O)N[C@H](Cc3ccc(OC)c(Cl)c3)C(=O)NCC(C)(C)C(=O)O[C@@H](CC(C)C)C(=O)O2)cc1 | 12000 pM | – |
| COc1ccc([C@H]2O[C@@H]2[C@@H](C)[C@@H]2C/C=C/C(=O)N[C@H](Cc3ccc(OC)c(Cl)c3)C(=O)NCC(C)(C)C(=O)O[C@@H](CC(C)C)C(=O)O2)cc1 | 280 pM | – |
| COc1ccc(C[C@H]2NC(=O)/C=C/C[C@@H]([C@H](C)/C=C/c3ccc(C)c(C)c3)OC(=O)[C@H](CC(C)C)OC(=O)C(C)(C)CNC2=O)cc1Cl | 70000 pM | – |
| CC(=O)O[C@H]1C(=O)[C@@]2(C)[C@H]([C@H](OC(=O)c3ccccc3)[C@]3(O)C[C@H](OC(=O)[C@H](O)[C@@H](NC(=O)c4ccccc4)c4ccccc4)C(C)=C1C3(C)C)[C@]1(OC(C)=O)CO[C@@H]1C[C@@H]2O [PACLITAXEL] | – | Weight loss [2]: -5%; Death [3]: 0; Log kill [4]: 4.2; T/C [5]: 0% |
| COc1ccc(C[C@H]2NC(=O)/C=C/C[C@@H]([C@H](C)[C@H]3O[C@@H]3c3ccc(C)c(C)c3)OC(=O)[C@H](CC(C)C)OC(=O)C(C)(C)CNC2=O)cc1Cl | 50 pM | – |
| COc1ccc(C[C@H]2NC(=O)/C=C/C[C@@H]([C@H](C)/C=C/c3ccc(CO)cc3)OC(=O)[C@H](CC(C)C)OC(=O)C(C)(C)CNC2=O)cc1Cl | 790 pM | – |
| COc1ccc(C[C@H]2NC(=O)/C=C/C[C@@H]([C@H](C)[C@@H]3O[C@H]3c3cc(C)ccc3C)OC(=O)[C@H](CC(C)C)OC(=O)C(C)(C)CNC2=O)cc1Cl | 100000 pM | – |
| COc1ccc(C[C@H]2NC(=O)/C=C/C[C@@H]([C@H](C)[C@H]3O[C@@H]3c3ccc(CN4CCN(C(=O)OC(C)(C)C)CC4)cc3)OC(=O)[C@H](CC(C)C)OC(=O)C(C)(C)CNC2=O)cc1Cl | 1 pM | – |
| COc1ccc(C[C@H]2NC(=O)/C=C/C[C@@H]([C@H](C)/C=C/c3ccc(O)cc3)OC(=O)[C@H](CC(C)C)OC(=O)C(C)(C)CNC2=O)cc1Cl | 4000 pM | – |
| CCN(CC)Cc1ccc([C@H]2O[C@@H]2[C@@H](C)[C@@H]2C/C=C/C(=O)N[C@H](Cc3ccc(OC)c(Cl)c3)C(=O)NCC(C)(C)C(=O)O[C@@H](CC(C)C)C(=O)O2)cc1 | 3 pM | – |
| COc1ccc(C[C@H]2NC(=O)/C=C/C[C@@H]([C@H](C)/C=C/c3cc(C)ccc3C)OC(=O)[C@H](CC(C)C)OC(=O)C(C)(C)CNC2=O)cc1Cl | 440000 pM | – |
| COc1ccc(C[C@H]2NC(=O)/C=C/C[C@@H]([C@H](C)[C@@H](O)[C@@H](Cl)c3ccc(CNCCN)cc3)OC(=O)[C@H](CC(C)C)OC(=O)C(C)(C)CNC2=O)cc1Cl | 92 pM | – |
| COc1ccc(C[C@H]2NC(=O)/C=C/C[C@@H]([C@H](C)[C@@H](O)[C@@H](Cl)c3ccc(CNC(=O)CN(C)C(=O)OC(C)(C)C)cc3)OC(=O)[C@H](CC(C)C)OC(=O)C(C)(C)CNC2=O)cc1Cl | 20 pM | – |
| COC(=O)c1ccc([C@H](Cl)[C@H](O)[C@@H](C)[C@@H]2C/C=C/C(=O)N[C@H](Cc3ccc(OC)c(Cl)c3)C(=O)NCC(C)(C)C(=O)O[C@@H](CC(C)C)C(=O)O2)cc1 | 37 pM | – |
